Results on three compounds are retold here after ChEMBL document CHEMBL4431307, “Dehydroleucodine, a Sesquiterpene Lactone from Gynoxys verrucosa, Demonstrates Cytotoxic Activity against Human Leukemia Cells” (J Nat Prod, 2016).

The subject of series [1] is U-937. As to the kind of experiment: Cytotoxicity against human U937 cells assessed as decrease in cell viability after 48 hrs […]. The series is classed as functional. To be noted: U-937, 48 h, read-out: LD50 (the source's name). In short, it runs like this:
(§1)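 AML cell lines seeded at 0.5 million cells/mL (counted by Trypan Blue exclusion) and exposed to varying concentrations in triplicate for 48 h. Read-out by flow cytometry after annexin V (FITC or PE) and 7-AAD staining, at least 50 000 events per condition; annexin V/7AAD double-negative cells scored viable. Value reported as LD50.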

Series [2] concerns MOLM-13. As to the kind of experiment: Upregulation of heme oxygenase 1 in human MOLM13 cells at 20 uM after 6 hrs by qRT-PCR analysis. The series is classed as functional, cell-based. In short, it runs like this:
(§2)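 MOLM-13 cells at 0.5 million/mL were treated 6 h with 20 μM compound, then total RNA was extracted. One-step TaqMan RT-qPCR was run: RT 48 °C 15 min, then 95 °C 10 min, then 40 cycles of 95 °C 15 s and 60 °C 1 min. Singleplex reactions were in triplicate, with fold change by the 2^-ΔΔCt method.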
Background: In qPCR the cycle at which signal appears reflects the starting amount.

For series [3], the system named is KG-1. In words: Cytotoxicity against human KG1 cells assessed as decrease in cell viability after 48 hrs […]. It is filed as functional. The conditions noted are these: KG-1, 48 h, read-out: LD50 (the source's name). The procedure, abridged: as §1
For series [4], the species on record is Homo sapiens. In words: Inhibition of NF-kappaB p65 phosphorylation in human MOLM13 cells at 5 to 20 uM after 6 hrs by Western blot analysis. The series is classed as cell-based. In short, it runs like this: (§3)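 MOLM-13 cells at 0.5 million/mL were treated 6 h and lysed on ice for 30 min in Tris pH 7.5/NaCl/Triton/SDS buffer with phosphatase and protease inhibitors. Lysates were run on 10% SDS-PAGE and blotted to PVDF. Membranes were probed separately for phospho-p65 and total p65 at 4 °C overnight, detected with IRDye secondaries by infrared imaging, with total p65 as loading control.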
A general note: Immunoblotting shows a protein as a band on a membrane.

The species named for series [5] is Homo sapiens. As to the kind of experiment: Inhibition of NF-kappaB in human MOLM13 cells assessed as CDK6 gene expression at 10 to 20 uM after 6 hrs by Western blot analysis. It is filed as cell-based.
Series [6] concerns HL-60. As to the kind of experiment: Cytotoxicity against human HL60 cells assessed as decrease in cell viability after 48 hrs […]. The series is classed as functional. To be noted: HL-60, 48 h, read-out: LD50 (the source's name). The procedure, abridged:
as §1

Series [7] is filed under the species Homo sapiens. As to the kind of experiment: Inhibition of NF-kappaB DNA binding activity in human MOLM13 cells by ELISA. It is filed as cell-based. The procedure, abridged: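 p65 DNA-binding ELISA in MOLM-13 cells, with TNFα as positive control, run in triplicate.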
The subject of series [8] is MOLM-13. In words: Upregulation of HSPA1A in human MOLM13 cells at 20 uM after 6 hrs by qRT-PCR analysis. The series is classed as functional, cell-based. In short, it runs like this:
as §2

In series [9] the test system is TUR. In words: Cytotoxicity against human TUR cells assessed as decrease in cell viability after 48 hrs […]. It is filed as functional. To be noted: read-out: LD50 (the source's name). The procedure, abridged: as §1
Series [10] concerns MOLM-13. In words: Cytotoxicity against human MOLM13 cells assessed as decrease in cell viability after 48 hrs […]. To be noted: MOLM-13, 48 h, read-out: LD50 (the source's name). It is filed as functional. The procedure, abridged: as §1
The test system of series [11] is Kasumi 1. As to the kind of experiment: Cytotoxicity against human Kasumi-1 cells assessed as decrease in cell viability after 48 hrs by […]. It is filed as functional. The conditions noted are these: Kasumi 1, 48 h, read-out: LD50 (the source's name). The procedure, abridged: as §1
The subject of series [12] is THP-1. In words: Cytotoxicity against human THP1 cells assessed as decrease in cell viability after 48 hrs […]. It is filed as functional. The conditions noted are these: THP-1, 48 h, read-out: LD50 (the source's name). In short, it runs like this:
as §1

Series [13] is filed under the species Homo sapiens. As to the kind of experiment: Inhibition of NF-kappaB in human MOLM13 cells assessed as MYB gene expression at 10 to 20 uM after 6 hrs by Western blot analysis. The series is classed as cell-based.
For series [14], the system named is MOLM-13. In words: Downregulation of NF-kappaB1A transcription in human MOLM13 cells at 20 uM after 6 hrs by qRT-PCR analysis. The series is classed as functional, cell-based. The procedure, abridged:
as §2

Series [15] has as its system MV4-11. In words: Cytotoxicity against human MV4-11 cells assessed as decrease in cell viability after 48 hrs […]. The series is classed as functional. To be noted: MV4-11, 48 h, read-out: LD50 (the source's name). The procedure, abridged: as §1
The test system of series [16] is MOLM-13. As to the kind of experiment: Effect on total NF-kappaB p65 level in human MOLM13 cells at 5 to 20 uM after 6 hrs by Western blot analysis. The series is classed as cell-based. To be noted: molm-13, 6 h. In short, it runs like this: as §3
In the next series the test system is KB. In words: Cytotoxicity against human KB cells assessed as decrease in cell viability after 72 hrs by MTT assay. It is filed as functional, cell-based. (In general: Tetrazolium dyes change colour on reduction, which living cells bring about.)
Series [17] concerns THP-1. As to the kind of experiment: Cytotoxicity against human THP1 cells assessed as decrease in cell viability at 20 uM after 48 hrs by annexin V-FITC/7-AAD staining based flow cytometry relative to control. It is filed as functional. In short, it runs like this: (§4)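 AML cell lines kept at 0.5 million cells/mL and treated in triplicate for 48 h. Cells were stained with annexin V (FITC or PE) plus 7-AAD, and at least 50 000 events were recorded per condition by flow cytometry. Annexin V-/7-AAD- cells were scored viable, with viability taken relative to untreated control.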

For series [18], the system named is MOLM-13. As to the kind of experiment: Cytotoxicity against human MOLM13 cells assessed as decrease in cell viability at 20 uM after 48 hrs by annexin V-FITC/7-AAD staining based flow cytometry relative to control. It is filed as functional. The procedure, abridged:
as §4

The test system of series [19] is HL-60. As to the kind of experiment: Cytotoxicity against human HL60 cells assessed as decrease in cell viability at 20 uM after 48 hrs by annexin V-FITC/7-AAD staining based flow cytometry relative to control. The series is classed as functional. In short, it runs like this:
as §4

The test system of series [20] is PBMC. As to the kind of experiment: Cytotoxicity against human peripheral blood mononuclear cells assessed as decrease in cell viability at 20 uM after 48 hrs by annexin V-FITC/7-AAD staining based flow cytometry relative to control. In short, it runs like this: (§5)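 Bone marrow and peripheral blood mononuclear cells from healthy donors were isolated by Ficoll density gradient. They were held 1 h in serum-free medium with rhFLT-3 ligand 50 ng/mL, rhSCF 50 ng/mL, rhIL-3 20 ng/mL and rhIL-6 20 ng/mL before drug. Treatment ran 48 h, and viability was read by annexin V/7-AAD flow cytometry relative to untreated control.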

For series [21], the system named is Kasumi 1. As to the kind of experiment: Cytotoxicity against human Kasumi-1 cells assessed as decrease in cell viability at 20 uM after 48 hrs by annexin V-FITC/7-AAD staining based flow cytometry relative to control. The series is classed as functional. In short, it runs like this:
as §4

Series [22] concerns U-937. As to the kind of experiment: Cytotoxicity against human U937 cells assessed as decrease in cell viability at 20 uM after 48 hrs by annexin V-FITC/7-AAD staining based flow cytometry relative to control. It is filed as functional. In short, it runs like this: as §4
Series [23] concerns TUR. In words: Cytotoxicity against human TUR cells assessed as decrease in cell viability at 20 uM after 48 hrs by annexin V-FITC/7-AAD staining based flow cytometry relative to control. The series is classed as functional. In short, it runs like this:
as §4

The subject of series [24] is Bone marrow cell. As to the kind of experiment: Cytotoxicity against human bone marrow cells assessed as decrease in cell viability at 20 uM after 48 hrs by annexin V-FITC/7-AAD staining based flow cytometry relative to control. In short, it runs like this: as §5
A further series relates to HeLa S3. As to the kind of experiment: Cytotoxicity against human HeLaS3 cells assessed as decrease in cell viability after 72 to 96 hrs by MTT assay. It is filed as functional, cell-based.
The next series relates to MCF7. In words: Cytotoxicity against human MCF7 cells assessed as decrease in cell viability after 72 to 96 hrs by MTT assay. It is filed as functional, cell-based.
For series [25], the system named is MV4-11. As to the kind of experiment: Cytotoxicity against human MV4-11 cells assessed as decrease in cell viability at 20 uM after 48 hrs by annexin V-FITC/7-AAD staining based flow cytometry relative to control. It is filed as functional. In short, it runs like this: as §4
Series [26] concerns KG-1. As to the kind of experiment: Cytotoxicity against human KG1 cells assessed as decrease in cell viability at 20 uM after 48 hrs by annexin V-FITC/7-AAD staining based flow cytometry relative to control. It is filed as functional. The procedure, abridged:
as §4

The subject of a further series is Leukemia cell. As to the kind of experiment: Cytotoxicity against primary leukemia cells isolated from human AML patient assessed as cell death after 48 hrs by […]. It is filed as functional. The conditions noted are these: read-out: LD50 (the source's name).
Series [27] relates to PBMC. In words: Cytotoxicity against human peripheral blood mononuclear cells assessed as decrease in cell viability at 50 uM after 48 hrs by annexin V-FITC/7-AAD staining based flow cytometry relative to control. In short, it runs like this:
as §5

For series [28], the system named is Bone marrow cell. As to the kind of experiment: Cytotoxicity against human bone marrow cells assessed as decrease in cell viability at 50 uM after 48 hrs by annexin V-FITC/7-AAD staining based flow cytometry relative to control. The procedure, abridged:
as §5

The source made the active and inactive calls. No cut-off for these calls is given here.

As to `C=C1C(=O)O[C@@H]2[C@@H]1CC/C(C)=C/CC[C@]1(C)O[C@H]21`, the CC50 is 8.4 µM with U-937 [1]; above 20 µM in the series on KG-1 [3]; 13.9 µM in the series on HL-60 [6]; 7.4 µM in the series with TUR [9]; 3.4 µM with MOLM-13 [10]; 3.6 µM in the series on Kasumi 1 [11]. The CC50 with THP-1 [12] is above 20 µM; in the series with MV4-11 [15], 8.6 µM. Further, the outcome with MOLM-13 [2], in the series on MOLM-13 [8] and in the series on MOLM-13 [14] was Active. Further, the inhibition entry in the series listed under Homo sapiens [4], in the series filed under Homo sapiens [5], in the series listed under Homo sapiens [7] and in the series filed under Homo sapiens [13] was “Active” in each case. Also, the Activity result with MOLM-13 [16] is recorded as “Non-Toxic”.

As usually defined, the IC50 is the concentration that inhibits the measured activity by half. Consider `C=C1C(=O)O[C@@H]2[C@H]3C(C)=CC(=O)C3=C(C)CC[C@@H]12` [DEHYDROLEUCODIN], for which the CC50 with U-937 [1] is 18.9 µM; with KG-1 [3], 18.7 µM; with HL-60 [6] it was 14.1 µM; with TUR [9], 12.2 µM; in the series with MOLM-13 [10] it was 12.6 µM; in the series on Kasumi 1 [11] it was 12.9 µM. Moreover, the CC50 came to 16.8 µM with THP-1 [12], 5 µM in the series on MV4-11 [15] and 9.4 µM in the series with Leukemia cell. Also, the IC50 turned out to be 5.3 µM in the series on KB, 10 µM in the series with HeLa S3 and 5 µM in the series on MCF7. In addition, the outcome in the series with MOLM-13 [2], in the series on THP-1 [17], in the series on MOLM-13 [18], with HL-60 [19], with MOLM-13 [8] and with Kasumi 1 [21] was Active. The outcome in the series with U-937 [22], with TUR [23], in the series on MV4-11 [25], with MOLM-13 [14] and with KG-1 [26] was Active. In addition, the inhibition entry in the series filed under Homo sapiens [4], in the series filed under Homo sapiens [5], in the series filed under Homo sapiens [7] and in the series listed under Homo sapiens [13] was “Active” in each case. For the same compound, the Activity result in the series on PBMC [20], in the series on Bone marrow cell [24] and in the series with MOLM-13 [16] was “Non-Toxic” throughout.

With `CC1=CC(=O)C2=C(C)CC[C@@H]3[C@H](OC(=O)[C@H]3C)[C@@H]12` [DESACETOXYMATRICARIN], the CC50 with U-937 [1], in the series on KG-1 [3], in the series on HL-60 [6], with TUR [9], with MOLM-13 [10] and in the series on Kasumi 1 [11] was above 20 µM throughout. In addition, the CC50 in the series with THP-1 [12] and in the series with MV4-11 [15] was above 20 µM each time. For the same compound, the outcome in the series with MOLM-13 [2], in the series with MOLM-13 [8] and in the series on MOLM-13 [14] was Active. For the same compound, the Activity result with PBMC [27] and in the series on Bone marrow cell [28] was “Non-Toxic” in each case. For the same compound, the inhibition entry in the series filed under Homo sapiens [7] is “inactive”.
